Screening data (PubChem)
ABHD5 PLIN5 PPI = inhibitors of human ABHD5-perilipin-5 interaction; Split G. princeps luciferase complementation, luminescence, 4 h; AID 602281; Q00G26+Q8WTS1; 360,000 tested, 0.78% active; inhibition, % at 4 µM;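 active = inhibition above the mean inhibition across every tested compound plus 3 SD, cut at about 22% in these data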;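 note: 0% = DMSO only wells and the 100% control is not disclosed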
NadD block = NadD (S. aureus) enzyme inhibition. purified NadD enzyme, colorimetric absorbance read-out. inhibition, % at 20 µM. 360,000 tested, 0.78% active. AID 602399; in the data active = inhibition above about 26%
rCAG binder = molecules binding r(CAG) RNA repeats; r(CAG) RNA repeat, TO-PRO-1 dye displacement fluorescence; inhibition, % at 3 µM; 370,000 tested, 1.3% active;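 active = inhibition above the plate cutoff, the mean of all test compounds on that plate plus 3 SD, cut at about 35% in these data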;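 note: 0% = DMSO alone and 100% = 100 µM mitoxantrone as full dye displacement; higher means more dye released from RNA so lower well fluorescence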
HCV core dimer = blocks dimerization of HCV core protein; 300,000 tested, 0.33% active; TR-FRET GST/Flag-core106 dimerization, 1536-well; inhibition, % at 5 µM; AID 1899;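 active = inhibition above the mean of all tested compounds plus 3 SD, set per screening campaign, cut at about 45% in these data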
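Assay system – GST-tagged and Flag-tagged HCV core protein residues 1-106 · Quantity – core106 proteins, GST 13.5 nM and Flag 17 nM · Benchmarks – unlabelled core106 and no-GST-core106 wells · Read-out basis – percent inhibition of core106 dimerization signal · Detection – time-resolved FRET, ex 340 nm, em 617 and 671 nm · Schedule – 4 h at 22.5 °C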
ABHD5-PLIN5 conf = confirmation of human ABHD5-PLIN5 interaction inhibitors; biochemical ABHD5-PLIN5 interaction, luminescence; shares compounds with ABHD5 PLIN5 PPI; 2,200 tested, 67% active; inhibition, % at 4 µM; in the data active = inhibition above about 23%;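 note: 0% = DMSO vehicle wells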
HNF4 counter = HNF4 split-luciferase signal hit, counter-screen; shares compounds with ABHD5 PLIN5 PPI; HNF4 dimerization, luminescence, biochemical; inhibition, % at 4 µM; 2,200 tested, 77% active;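 active = mean inhibition across replicate wells exceeding the computed hit threshold, cut at about 13% in these data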;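 note: light from luciferase halves that rejoin when HNF4 fusion proteins dimerize; 0% = DMSO only wells and the 100% control is not given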
Target sequence (P41235 whole entry, looked up, the tested form may be a part): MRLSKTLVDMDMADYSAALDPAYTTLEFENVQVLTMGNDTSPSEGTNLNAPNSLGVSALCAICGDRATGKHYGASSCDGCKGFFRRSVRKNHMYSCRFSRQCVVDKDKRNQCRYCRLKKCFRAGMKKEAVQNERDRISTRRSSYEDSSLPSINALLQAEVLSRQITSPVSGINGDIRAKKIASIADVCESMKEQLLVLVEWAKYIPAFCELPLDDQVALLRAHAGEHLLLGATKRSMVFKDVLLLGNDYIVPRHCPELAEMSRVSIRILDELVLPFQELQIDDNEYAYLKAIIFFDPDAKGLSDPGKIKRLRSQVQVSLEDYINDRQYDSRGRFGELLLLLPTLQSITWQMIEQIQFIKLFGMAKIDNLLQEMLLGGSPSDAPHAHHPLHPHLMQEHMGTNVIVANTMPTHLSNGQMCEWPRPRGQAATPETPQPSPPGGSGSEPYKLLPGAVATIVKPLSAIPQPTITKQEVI
* marks the source's active call; other numbers are inactive results; x = no result given; ! = not active in a repeat. The list is not random: actives were taken first. Their share in the collection is about 2.6%.

SMILES | ABHD5 PLIN5 PPI | NadD block | rCAG binder | HCV core dimer | ABHD5-PLIN5 conf | HNF4 counter
COc1ccc(NC(=O)c2ccc(N3C(=O)C4CC=C(Cl)CC4C3=O)cc2)cc1 (centres undefined) | -2 | -2 | 18 | 44 | x | x
CC1CC1C(=O)OCC(=O)NCc1ccccc1 (centres undefined) | 0 | 6 | 4 | x | x | x
O=C(NCc1ccccc1)C(C1CC1)n1c(=O)c(-c2ccco2)nc2ccccc21 (centres undefined) | 38* | x | 21 | x | 37* | 13*
Fc1ccc2nc(-c3ccc(CN4CCC5(CC4)CNc4ccccc45)cc3)c(-c3ccccc3)nc2c1 | x | x | 11 | x | x | x
COc1cc(/C=C2/SC(=O)NC2=O)ccc1Oc1ccc([N+](=O)[O-])cc1[N+](=O)[O-] | 0 | 8 | 22 | 11 | x | x
O=C(Oc1ccc(Br)cc1C(=O)/C=C/c1ccccc1F)c1ccco1 | 73* | -6 | 6 | 4 | 99* | 93*
C(=C\c1ccccc1)/CSc1nnc(Cc2cccs2)n1-c1ccccc1 | x | x | 1 | x | x | x
COc1ccc(NC(=O)/C=C/c2ccc(C)o2)cc1S(=O)(=O)N1CCOCC1 | 23* | 3 | 24 | -3 | 16 | 17*
O=C1Nc2ccc(Br)cc2/C1=C/C1CC=CCC1 (centres undefined) | 25* | -5 | 1 | 5 | 53* | 38*
O=C(/C=C/c1cccc([N+](=O)[O-])c1)c1cccs1 | 74* | -3 | 1 | 1 | 97* | 102*
Cc1ccsc1/C=N/NC(=O)CNC(=O)c1ccco1 | -2 | 1 | -1 | 0 | x | x
COc1ccc(-n2cc(C(=O)O)c3ccccc3c2=O)cc1 | 2 | -1 | -2 | 0 | x | x
CCOC(=O)c1c(N)sc2c1CCC(CC)C2 (centres undefined) | -13 | -4 | 5 | 2 | x | x
Cc1ccc(/C=C/C(=O)NCc2cccs2)o1 | 24* | 4 | 5 | 4 | 14 | 18*
COC(=O)[C@]12CCCCC=C1N(Cc1ccccc1)C(=O)[C@H](CC(=O)N1CCCCC1)C2 | -1 | -4 | 0 | x | x | x
O=C(NC1CCCCC1)c1cccc2c1C(=O)c1ccc(N3CCC(Cc4ccccc4)CC3)cc1S2(=O)=O | -8 | 25 | -12 | x | x | x
CCOc1ccc(C(=O)CC(Sc2ccc(C)cc2)C(=O)O)cc1 (centres undefined) | 60* | 2 | 5 | 5 | 17 | 69*
O=C(NCCCN1CCOCC1)c1ccc(CSc2ccc(Cl)cc2)cc1 | 27* | -13 | -7 | 2 | 9 | 3
CCCCNS(=O)(=O)c1ccc2nc(SCC(N)=O)[nH]c2c1 | -2 | -3 | -2 | -2 | x | x
Cc1csc(N/N=C/c2ccc(O)c([N+](=O)[O-])c2)n1 | -6 | 15 | 28 | -34 | x | x
Cc1ccc2nc(-c3cccc(Cl)c3)c(Cc3ccccc3C(F)(F)F)n2c1 | x | x | 3 | x | x | x
O=C(NCc1ccco1)c1cc2nc(-c3cccs3)cc(C(F)(F)F)n2n1 | 23* | -5 | 6 | 8 | 13 | 16*
COCCN1Cc2cc(C(=O)OC)c3c(c2C1=O)c1cc(OC)ccc1n3S(=O)(=O)c1ccc(F)cc1 | x | x | 8 | x | x | x
Cc1ccc(C2C3=C(CCCC3=O)N=C3c4ccccc4C(=O)C32)cc1 (centres undefined) | 33* | 2 | 8 | -14 | 51* | 55*
COc1ccc(/C=C/C(=O)c2ccc3c(c2)OCCO3)cc1[N+](=O)[O-] | 14 | -9 | 4 | 12 | x | x
SMILES | ABHD5 PLIN5 PPI | NadD block | rCAG binder | HCV core dimer | ABHD5-PLIN5 conf | HNF4 counter
Cc1ccc(/C=C/C(=O)N2CC(C)CC(C)C2)o1 (centres undefined) | 28* | 2 | 3 | 12 | 23* | 36*
N#Cc1cccc(NC(=O)OCCCN2CCC3(CCCCC3)C2=O)c1 | x | x | -2 | x | x | x
Cc1ccc(-c2csc(NC(=O)Cc3ccc(F)cc3)n2)o1 | 30* | 6 | 14 | 11 | 60* | 94*
CCOC(=O)[C@@]12CCCC3=C1N(CCC3)C(=O)[C@H]2CC(=O)NCc1ccccc1 | x | x | -2 | x | x | x
CC(C)C[C@@H]1COc2cc(Br)ccc2S(=O)(=O)N1Cc1cn(Cc2ccc(F)cc2)nn1 | x | x | 2 | x | x | x
Cc1ccc(C(=O)NC2CCCC2)cc1S(=O)(=O)N1CCCCC1 | 1 | -2 | -5 | 1 | x | x
CC(O)CC(=O)OC[C@]12CC[C@H]3[C@@](C)(CC[C@H]4C(C)(C)CCC[C@]34C)[C@@H]1CC(C1=CC(=O)OC1O)O2 (some centres undefined) | 80* | 0 | 13 | x | 97* | 71*
Nc1nnnn1/N=C/C(Br)=C/c1ccccc1 | 28* | 2 | 1 | 9 | 54* | 51*
CN1CCC(=C2c3ccccc3CC(=O)c3sccc32)CC1 | 27*! | -1 | 0 | 1 | 30* | 4
CC(=O)c1cc(-c2ccc3[nH]ccc3c2)c(=O)n2c1CCC2 | x | x | 4 | x | x | x
O=C(O)Cc1c[nH]c2ccc(O)cc12 | 38* | 1 | 3 | -2 | 7 | 39*
COc1ccccc1C(=O)Nc1cccc(S(=O)(=O)N2CCCC2)c1 | -5 | -2 | -2 | -2 | x | x
CCCCn1nnnc1C1(C)CCC(=O)N1CCc1ccccc1F (centres undefined) | -2 | -4 | 0 | x | x | x
CCOc1ccc(-n2c(SCC(=O)Nc3ccc(Oc4ccccc4)cc3)nnc2-c2ccncc2)cc1 | x | x | 13 | x | x | x
CC1CN(C(=O)c2ccccc2)CCC1=NO (centres undefined) | x | x | 3 | x | x | x
COc1ccc(OCC(O)CN2CCC(CN3C(=O)c4cccc5cccc(c45)C3=O)CC2)cc1 (centres undefined) | 25* | 0 | -4 | -4 | 6 | 3
Cc1ccnc(NC(=S)NC(=O)/C=C/c2ccco2)c1 | 24* | 7 | 15 | 8 | 2 | 11
O=C1C=CC(=O)N1CCCCCCCCCCN1C(=O)C=CC1=O | 58* | 13 | 0 | x | 68* | 106*
COc1ccc2cc(/C=C/C(=O)c3ccco3)c(Cl)nc2c1 | x | x | x | 5 | x | x
O=C(Cn1cc(/C=C\[N+](=O)[O-])c2ccccc21)Nc1ccccc1 | 27* | -3 | 20 | -4 | 96* | 83*
COc1cc(C2Oc3ccccc3C=C2[N+](=O)[O-])cc(OC)c1OC (centres undefined) | 40* | 9 | 5 | x | 95* | 94*
CCC(c1nnnn1Cc1ccco1)N(Cc1cc2cc(C)cc(C)c2[nH]c1=O)CC1CCCO1 (centres undefined) | 28* | 2 | 11 | 6 | 10 | 10
Brc1ccc2nc(-c3ccco3)c(Cc3ccccc3)n2c1 | 59* | 8 | 29 | x | 63* | 95*
C=CCN1C(=O)[C@@H](CC(=O)N2CCSCC2)[C@]2(C(=O)OC)CCCCC=C12 | x | x | 7 | x | x | x
C=CCCC(=O)N1CCC(C(=O)NC2CCCc3ccccc32)CC1 (centres undefined) | x | x | 3 | x | x | x
